The nature of the assay: Antitumor activity against renal cell lines of the NCI60 panel. The class given is functional, Homo sapiens. Summed up: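 Run by NCI in the 60-cell-line panel (details in Supporting Information). Highest concentration 10^-4 M unless noted (one case 10-2.6 M). Values expressed as -log molar concentration giving 50% growth inhibition (pGI50), total cytostasis (pTGI) or 50% cell kill (pLC50); only values >4.00 reported; mean graph midpoint is the calculated panel mean.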

“And” between values parts separate entries of the source, which are not always exact repeats. Equal values may be shown once.

`N=C(N)N/N=C/c1c(-c2cc([N+](=O)[O-])c(Cl)cc2Cl)nc2n1CCS2` registered an LC50 of 5.25 µM.
With `Cc1sc2nc(-c3cc([N+](=O)[O-])c(Cl)cc3Cl)c(/C=N/NC(=N)N)n2c1C` the figure was 36.3 µM and 85.1 µM; with `Cc1csc2nc(-c3cc([N+](=O)[O-])c(Cl)cc3Cl)c(/C=N/N=C(N)N)n12`, 64.6 µM.
With `CCc1cn2c(/C=N/NC(=N)N)c(-c3cc([N+](=O)[O-])c(Cl)cc3Cl)nc2s1` the figure was 3.02 µM and 6.46 µM.
Regarding `Cc1sc2nc(-c3ccccn3)c(/C=N/NC(=N)N)n2c1C`, the LC50 is 57.5 µM.
The value for `Cc1cn2c(/C=N/NC(=N)N)c(-c3ccncc3)nc2s1` was 72.4 µM; that for `N=C(N)N/N=C/c1c(-c2ccccn2)nc2sc(Cl)cn12` was 28.8 µM; that for `N=C(N)N/N=C/c1c(-c2cccnc2)nc2sc(Cl)cn12` was 69.2 µM.
With `N=C(N)N/N=C/c1c(-c2cc([N+](=O)[O-])c(Cl)cc2Cl)nc2sccn12`, the LC50 was 4.47 µM and 24 µM.
The value for `N=C(N)N/N=C/c1c(-c2ccc(Cl)c([N+](=O)[O-])c2)nc2n1CCS2` was 28.2 µM and 64.6 µM.
The value for `N=C(N)N/N=C/c1c(-c2ccncc2)nc2sc(Cl)cn12` was 15.8 µM and 44.7 µM; that for `CCCc1cn2c(/C=N/NC(=N)N)c(-c3cc([N+](=O)[O-])c(Cl)cc3Cl)nc2s1` was 5.37 µM; that for `Cc1cn2c(/C=N/NC(=N)N)c(-c3ccccn3)nc2s1` was 19.5 µM and 53.7 µM.
The value for `Cc1cn2c(/C=N/NC(=N)N)c(-c3cccnc3)nc2s1` was 27.5 µM and 61.7 µM; that for `N=C(N)N/N=C/c1c(-c2cc([N+](=O)[O-])c(Cl)cc2Cl)nc2sc(Cl)cn12` was 97.7 µM.

The values are drawn from ChEMBL document CHEMBL1138854, “Synthesis and antitumor activity of guanylhydrazones from 6-(2,4-dichloro-5-nitrophenyl)imidazo[2,1-b]thiazoles and 6-pyridylimidazo[2,1-b]thiazoles(1)” (2006).
